≈ marks a conversion by molar mass, not a printed value.
The compounds below were run on Staphylococcus aureus (assay: Antibacterial activity against Staphylococcus aureus after 24 hrs by MTT assay).
Type: functional
Method in brief: (§1)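 Broth microdilution MIC in MH medium. Compounds from a 50 mg/mL DMSO stock were serially diluted in medium. Inoculum was about 10⁵ cfu/mL, each concentration in triplicate, incubated at 37 °C for 24 h. MIC was read visually, then confirmed by adding PBS with 2 mg/mL MTT and incubating 4–5 h at room temperature. A compound-free medium control checked for any MTT effect on growth.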

MIC [µg/mL] | Structure (SMILES)
> 50 | CN1CCN(CCCOc2cc(O)c3c(=O)c(-c4ccc(O)cc4)coc3c2)CC1
40 (≈ 101 µM) | O=c1c(-c2ccc(O)cc2)coc2cc(OCCCN3CCNCC3)cc(O)c12
35.5 (≈ 89.5 µM) | CN1CCN(CCOc2cc(O)c3c(=O)c(-c4ccc(O)cc4)coc3c2)CC1
32.8 (≈ 77.1 µM) | CCCCN(CCCC)CCOc1cc(O)c2c(=O)c(-c3ccc(O)cc3)coc2c1
> 50 | O=c1c(-c2ccc(O)cc2)coc2cc(OCCNCc3ccco3)cc(O)c12
41.2 (≈ 104 µM) | CCCN(CCC)CCOc1cc(O)c2c(=O)c(-c3ccc(O)cc3)coc2c1
> 50 | O=c1c(-c2ccc(O)cc2)coc2cc(OCCn3cnc4ccccc43)cc(O)c12
37.5 (≈ 91.1 µM) | O=c1c(-c2ccc(O)cc2)coc2cc(OCCCCN3CCOCC3)cc(O)c12

The compounds below were run on Pseudomonas fluorescens (assay: Antibacterial activity against Pseudomonas fluorescens after 24 hrs by MTT assay).
Type: functional
Method in brief: as §1

MIC [µg/mL] | Structure (SMILES)
> 50 | CN1CCN(CCCOc2cc(O)c3c(=O)c(-c4ccc(O)cc4)coc3c2)CC1
> 50 | O=c1c(-c2ccc(O)cc2)coc2cc(OCCCN3CCNCC3)cc(O)c12
> 50 | CN1CCN(CCOc2cc(O)c3c(=O)c(-c4ccc(O)cc4)coc3c2)CC1
37 (≈ 87 µM) | CCCCN(CCCC)CCOc1cc(O)c2c(=O)c(-c3ccc(O)cc3)coc2c1
> 50 | O=c1c(-c2ccc(O)cc2)coc2cc(OCCNCc3ccco3)cc(O)c12
47.5 (≈ 120 µM) | CCCN(CCC)CCOc1cc(O)c2c(=O)c(-c3ccc(O)cc3)coc2c1
> 50 | O=c1c(-c2ccc(O)cc2)coc2cc(OCCn3cnc4ccccc43)cc(O)c12
> 50 | O=c1c(-c2ccc(O)cc2)coc2cc(OCCCCN3CCOCC3)cc(O)c12

What follows are compounds tested on Bacillus subtilis (assay: Antibacterial activity against Bacillus subtilis after 24 hrs by MTT assay).
Type: functional
Method in brief: as §1

MIC [µg/mL] | Structure (SMILES)
43 (≈ 105 µM) | CN1CCN(CCCOc2cc(O)c3c(=O)c(-c4ccc(O)cc4)coc3c2)CC1
> 50 | O=c1c(-c2ccc(O)cc2)coc2cc(OCCCN3CCNCC3)cc(O)c12
> 50 | CN1CCN(CCOc2cc(O)c3c(=O)c(-c4ccc(O)cc4)coc3c2)CC1
30 (≈ 70.5 µM) | CCCCN(CCCC)CCOc1cc(O)c2c(=O)c(-c3ccc(O)cc3)coc2c1
> 50 | O=c1c(-c2ccc(O)cc2)coc2cc(OCCNCc3ccco3)cc(O)c12
> 50 | CCCN(CCC)CCOc1cc(O)c2c(=O)c(-c3ccc(O)cc3)coc2c1
> 50 | O=c1c(-c2ccc(O)cc2)coc2cc(OCCn3cnc4ccccc43)cc(O)c12
35.5 (≈ 86.3 µM) | O=c1c(-c2ccc(O)cc2)coc2cc(OCCCCN3CCOCC3)cc(O)c12

The compounds below were run on Aspergillus niger (assay: Antifungal activity against Aspergillus niger after 48 hrs by MTT assay).
Type: functional
Method in brief: (§2)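 Antifungal MIC by microdilution in RPMI-1640 medium. Compounds came from a 50 mg/mL DMSO stock and were serially diluted. Inoculum was about 10⁵ cfu/mL, with triplicate wells per concentration, incubated at 37 °C for 48 h. MIC was judged visually, followed by PBS containing 2 mg/mL MTT for 4–5 h at room temperature for the colorimetric read. A compound-free control tested MTT interference.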

MIC [µg/mL] | Structure (SMILES)
> 50 | CN1CCN(CCCOc2cc(O)c3c(=O)c(-c4ccc(O)cc4)coc3c2)CC1
> 50 | O=c1c(-c2ccc(O)cc2)coc2cc(OCCCN3CCNCC3)cc(O)c12
> 50 | CN1CCN(CCOc2cc(O)c3c(=O)c(-c4ccc(O)cc4)coc3c2)CC1
41.6 (≈ 97.8 µM) | CCCCN(CCCC)CCOc1cc(O)c2c(=O)c(-c3ccc(O)cc3)coc2c1
> 50 | O=c1c(-c2ccc(O)cc2)coc2cc(OCCNCc3ccco3)cc(O)c12
> 50 | CCCN(CCC)CCOc1cc(O)c2c(=O)c(-c3ccc(O)cc3)coc2c1
> 50 | O=c1c(-c2ccc(O)cc2)coc2cc(OCCn3cnc4ccccc43)cc(O)c12
> 50 | O=c1c(-c2ccc(O)cc2)coc2cc(OCCCCN3CCOCC3)cc(O)c12

Structure (SMILES) | MIC [µg/mL]
CC(=O)N1CCN(c2ccc(OCC3COC(Cn4ccnc4)(c4ccc(Cl)cc4Cl)O3)cc2)CC1 (centres undefined) [KETOCONAZOLE] | 7.8 (≈ 14.7 µM)

What follows are compounds tested on Trichophyton rubrum (assay: Antifungal activity against Trichophyton rubrum after 48 hrs by MTT assay).
Type: functional
Method in brief: as §2

MIC [µg/mL] | Structure (SMILES)
> 50 | CN1CCN(CCCOc2cc(O)c3c(=O)c(-c4ccc(O)cc4)coc3c2)CC1
> 50 | O=c1c(-c2ccc(O)cc2)coc2cc(OCCCN3CCNCC3)cc(O)c12
> 50 | CN1CCN(CCOc2cc(O)c3c(=O)c(-c4ccc(O)cc4)coc3c2)CC1
> 50 | CCCCN(CCCC)CCOc1cc(O)c2c(=O)c(-c3ccc(O)cc3)coc2c1
> 50 | O=c1c(-c2ccc(O)cc2)coc2cc(OCCNCc3ccco3)cc(O)c12
> 50 | CCCN(CCC)CCOc1cc(O)c2c(=O)c(-c3ccc(O)cc3)coc2c1
> 50 | O=c1c(-c2ccc(O)cc2)coc2cc(OCCn3cnc4ccccc43)cc(O)c12
> 50 | O=c1c(-c2ccc(O)cc2)coc2cc(OCCCCN3CCOCC3)cc(O)c12

Structure (SMILES) | MIC [µg/mL]
CC(=O)N1CCN(c2ccc(OCC3COC(Cn4ccnc4)(c4ccc(Cl)cc4Cl)O3)cc2)CC1 (centres undefined) [KETOCONAZOLE] | 3.9 (≈ 7.34 µM)

These compounds were tested on Escherichia coli (assay: Antibacterial activity against Escherichia coli after 24 hrs by MTT assay).
Type: functional
Method in brief: as §1

MIC [µg/mL] | Structure (SMILES)
> 50 | CN1CCN(CCCOc2cc(O)c3c(=O)c(-c4ccc(O)cc4)coc3c2)CC1
> 50 | O=c1c(-c2ccc(O)cc2)coc2cc(OCCCN3CCNCC3)cc(O)c12
> 50 | CN1CCN(CCOc2cc(O)c3c(=O)c(-c4ccc(O)cc4)coc3c2)CC1
> 50 | CCCCN(CCCC)CCOc1cc(O)c2c(=O)c(-c3ccc(O)cc3)coc2c1
> 50 | O=c1c(-c2ccc(O)cc2)coc2cc(OCCNCc3ccco3)cc(O)c12
> 50 | CCCN(CCC)CCOc1cc(O)c2c(=O)c(-c3ccc(O)cc3)coc2c1
> 50 | O=c1c(-c2ccc(O)cc2)coc2cc(OCCn3cnc4ccccc43)cc(O)c12
> 50 | O=c1c(-c2ccc(O)cc2)coc2cc(OCCCCN3CCOCC3)cc(O)c12

Each compound was assayed on Candida albicans (assay: Antifungal activity against Candida albicans after 48 hrs by MTT assay).
Type: functional
Method in brief: as §2

MIC [µg/mL] | Structure (SMILES)
> 50 | CN1CCN(CCCOc2cc(O)c3c(=O)c(-c4ccc(O)cc4)coc3c2)CC1
> 50 | O=c1c(-c2ccc(O)cc2)coc2cc(OCCCN3CCNCC3)cc(O)c12
> 50 | CN1CCN(CCOc2cc(O)c3c(=O)c(-c4ccc(O)cc4)coc3c2)CC1
> 50 | CCCCN(CCCC)CCOc1cc(O)c2c(=O)c(-c3ccc(O)cc3)coc2c1
> 50 | O=c1c(-c2ccc(O)cc2)coc2cc(OCCNCc3ccco3)cc(O)c12
> 50 | CCCN(CCC)CCOc1cc(O)c2c(=O)c(-c3ccc(O)cc3)coc2c1
> 50 | O=c1c(-c2ccc(O)cc2)coc2cc(OCCn3cnc4ccccc43)cc(O)c12
> 50 | O=c1c(-c2ccc(O)cc2)coc2cc(OCCCCN3CCOCC3)cc(O)c12

Structure (SMILES) | MIC [µg/mL]
CC(=O)N1CCN(c2ccc(OCC3COC(Cn4ccnc4)(c4ccc(Cl)cc4Cl)O3)cc2)CC1 (centres undefined) [KETOCONAZOLE] | 3.9 (≈ 7.34 µM)
